# Measured values from ChEMBL document CHEMBL4177761, “Highlights of the Structure-Activity Relationships of Benzimidazole Linked Pyrrolidines Leading to the Discovery of the Hepatitis C Virus NS5A Inhibitor Pibrentasvir (ABT-530)” (J Med Chem, 2018).
# Residue numbers refer to the chain shown, from its start.
# What was measured:
# [1] = Intrinsic clearance in rat microsomes; type: ADME, Microsome
# [2] = Intrinsic clearance in human microsomes; type: ADME, Microsome
# [3] = Solubility of the compound by CLND method; type: physicochemical
# [4] = Permeability of the compound by PAMPA; type: ADME; details: read-out: permeability
# [5] = AUC (0 to infinity) in mouse at 3 mg/kg, po by LC-MS method; type: ADME, organism-based; parameters: dose 3 mg/kg, route oral, time infinity; details: in vivo
# In short: (§1)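 Single dose, 3 mg/kg, in mouse or rat. IV vehicle: DMSO:Tween 80:PEG-400:D5W 2:5:20:73 (v/v). PO vehicle: Phosol 53 MCT:PEG-400:Poloxamer 124:Cremophor RH40 40:20:20:20 (w/w). Acetonitrile protein precipitation, then LC-MS/MS in negative-ion MRM against an internal standard; LOQ ~20 ng/mL.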
# [6] = Lipophilicity, log D of the compound by HPLC method; type: physicochemical
# [7] = Tmax in mouse at 3 mg/kg, po by LC-MS method; type: ADME, organism-based; details: in vivo
# [8] = Drug level in mouse at 3 mg/kg, po at 24 hrs by LC-MS method; type: ADME, organism-based; details: in vivo, read-out: Drug uptake; in short: as §1
# [9] = Cmax in mouse at 3 mg/kg, po by LC-MS method; type: ADME, organism-based; parameters: dose 3 mg/kg, route oral; details: in vivo; in short: as §1
# [10] = Plasma clearance in mouse at 3 mg/kg, iv by LC-MS method; type: ADME, organism-based; in short: as §1
# [11] = Half life in mouse at 3 mg/kg, po by LC-MS method; type: ADME, organism-based; details: in vivo; in short: as §1
# [12] = system: T1, Nonstructural protein 5A (Hepatitis C virus), Q5L478 [Y93C]; experiment: Inhibition of NS5A Y93C mutant in HuH7 cell infected HCV genotype 1a H77 assessed as decrease in viral replication after 4 days by luciferase reporter gene assay relative to wild type protein; details: Hepatitis C virus (isolate H77)
# T1 sequence (whole entry): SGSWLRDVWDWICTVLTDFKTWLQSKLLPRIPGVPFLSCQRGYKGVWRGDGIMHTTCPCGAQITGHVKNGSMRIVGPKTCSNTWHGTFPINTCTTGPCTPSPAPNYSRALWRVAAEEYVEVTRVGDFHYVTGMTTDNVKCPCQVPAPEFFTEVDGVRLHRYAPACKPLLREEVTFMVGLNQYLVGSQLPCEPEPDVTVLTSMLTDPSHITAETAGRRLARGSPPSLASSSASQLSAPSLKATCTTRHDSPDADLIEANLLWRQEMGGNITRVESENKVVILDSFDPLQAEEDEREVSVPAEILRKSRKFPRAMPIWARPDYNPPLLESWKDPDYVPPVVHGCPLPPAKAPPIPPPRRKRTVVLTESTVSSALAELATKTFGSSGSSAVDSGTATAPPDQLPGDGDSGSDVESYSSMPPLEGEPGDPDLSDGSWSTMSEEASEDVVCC
# In short: (§2)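 Stable subgenomic luciferase replicons in Huh-7 cells: genotype 1a-H77 carrying NS5A substitutions M28T, Q30E, Q30R, Y93C, Y93H or Y93N, tested alongside the wild-type replicon. Cells are incubated 4 days with compound in DMEM with 5% FBS. Luciferase read-out, EC50 by 4-parameter logistic fit, and fold change versus wild type.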
# [13] = Volume of distribution at steady state in mouse at 3 mg/kg, iv by LC-MS method; type: ADME, organism-based; details: in vivo, read-out: Vdss
# In short: (§3)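 Mice received a single 3 mg/kg IV dose in 2:5:20:73 (v/v) DMSO:Tween 80:PEG-400:D5W. Heparinized plasma taken at 0.1, 0.25, 0.5, 1, 2, 4, 6, 9, 12 and 24 h. Samples precipitated with acetonitrile and assayed by negative-ion MRM LC-MS. Quantified by unweighted linear regression of parent/internal-standard area ratio against spiked standards; LOQ ~20 ng/mL.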
# [14] = target: T2, Nonstructural protein 5A (Hepatitis C virus) (UniProt Q5L478); experiment: Inhibition of NS5A Q30R mutant in HuH7 cell infected HCV genotype 1a H77 assessed as decrease in viral replication after 4 days by luciferase reporter gene assay relative to wild type protein; details: Hepatitis C virus (isolate H77); in short: as §2
# T2 sequence (whole entry): T1 sequence (whole entry) with C93Y
# [15] = system: T3, Nonstructural protein 5A (Hepatitis C virus), Q5L478 [Y93N]; experiment: Inhibition of NS5A Y93N mutant in HuH7 cell infected HCV genotype 1a H77 assessed as decrease in viral replication after 4 days by luciferase reporter gene assay relative to wild type protein; details: Hepatitis C virus (isolate H77); in short: as §2
# T3 sequence (whole entry): T1 sequence (whole entry) with C93N
# [16] = target: T2, Nonstructural protein 5A (Hepatitis C virus); experiment: Inhibition of NS5A M28T mutant in HuH7 cell infected HCV genotype 1a H77 assessed as decrease in viral replication after 4 days by luciferase reporter gene assay relative to wild type protein; details: Hepatitis C virus (isolate H77); in short: as §2
# [17] = system: T4, Nonstructural protein 5A (Hepatitis C virus), Q5L478 [Y93H]; experiment: Inhibition of NS5A Y93H mutant in HuH7 cell infected HCV genotype 1b Con1 assessed as decrease in viral replication after 4 days by luciferase reporter gene assay relative to wild type protein; details: Hepatitis C virus (isolate Con1)
# T4 sequence (whole entry): T1 sequence (whole entry) with C93H
# In short: as §2, with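 “1b-Con1” for “1a-H77”, “NS5A” for “NS5A substitutions M28T, Q30E, Q30R, Y93C,”, “from a” for “by”, “expressed as” for “and”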
# [18] = system: T4, Nonstructural protein 5A (Hepatitis C virus), Q5L478 [Y93H]; experiment: Inhibition of NS5A Y93H mutant in HuH7 cell infected HCV genotype 1a H77 assessed as decrease in viral replication after 4 days by luciferase reporter gene assay relative to wild type protein; details: Hepatitis C virus (isolate H77); in short: as §2
# [19] = Oral bioavailability in mouse at 3 mg/kg by LC-MS method; type: ADME, organism-based; details: in vivo; in short: as §1
# [20] = AUC (0 to infinity) in mouse at 3 mg/kg, iv by LC-MS method; type: ADME, organism-based; parameters: dose 3 mg/kg, route intravenous, time infinity; details: in vivo; in short: as §1
# [21] = Volume of distribution at steady state during terminal phase in mouse at 3 mg/kg, iv by LC-MS method; type: ADME, organism-based; details: in vivo, read-out: Vbeta; in short: as §3
# [22] = Half life in mouse at 3 mg/kg, iv by LC-MS method; type: ADME, organism-based; details: in vivo; in short: as §1
# [23] = Volume of distribution at steady state during terminal phase in mouse at 5 mg/kg, iv by LC-MS method; type: ADME, organism-based; details: in vivo, read-out: Vbeta
# [24] = Volume of distribution at steady state in mouse at 5 mg/kg, iv by LC-MS method; type: ADME, organism-based; details: in vivo, read-out: Vdss
# [25] = Tmax in mouse at 5 mg/kg, po by LC-MS method; type: ADME, organism-based; details: in vivo
# [26] = target: T2, Nonstructural protein 5A (Hepatitis C virus); experiment: Inhibition of NS5A Q30E mutant in HuH7 cell infected HCV genotype 1a H77 assessed as decrease in viral replication after 4 days by luciferase reporter gene assay relative to wild type protein; details: Hepatitis C virus (isolate H77); in short: as §2
# [27] = AUC (0 to infinity) in mouse at 5 mg/kg, po by LC-MS method; type: ADME, organism-based; parameters: dose 5 mg/kg, route oral, time infinity; details: in vivo
# [28] = AUC (0 to infinity) in mouse at 5 mg/kg, iv by LC-MS method; type: ADME, organism-based; parameters: dose 5 mg/kg, time infinity, route intravenous; details: in vivo
Structure (SMILES),CLint scaled [1],CLint scaled [2],solubility kinetic [3],Papp [4],AUC(0-inf) [5],logD [6],Tmax [7],concentration at 24 h [8],Cmax [9],other results
COC(=O)N[C@H](C(=O)N1CCC[C@H]1c1nc2ccc([C@H]3CC[C@H](c4ccc5nc([C@@H]6CCCN6C(=O)[C@@H](NC(=O)OC)C(C)C)[nH]c5c4)N3c3cc(Cl)c(N4CCCCC4)c(Cl)c3)cc2[nH]1)C(C)C,50 mL/min/kg,< 25 mL/min/kg,< 0.6 µM,0.03 ×10⁻⁶ cm/s,960 ng·h/mL,5.9,,,,
COC(=O)N[C@H](C(=O)N1CCC[C@H]1c1nc2cc(F)c([C@H]3CC[C@H](c4cc5[nH]c([C@@H]6CCCN6C(=O)[C@@H](NC(=O)OC)C(C)C)nc5cc4F)N3c3cc(F)c(N4CCC(c5ccc(F)cc5)CC4)c(F)c3)cc2[nH]1)C(C)C,,,,,26100 ng·h/mL,,24 h,1710 nM,1710 nM,
COC(=O)N[C@H](C(=O)N1CCC[C@H]1c1nc2ccc([C@H]3CC[C@H](c4ccc5nc([C@@H]6CCCN6C(=O)[C@@H](NC(=O)OC)C(C)C)[nH]c5c4)N3c3ccc(N4CCOCC4)cc3)cc2[nH]1)C(C)C,108 mL/min/kg,113 mL/min/kg,14.2 µM,0.73 ×10⁻⁶ cm/s,2 ng·h/mL,3.2,,,,
COC(=O)N[C@H](C(=O)N1CCC[C@H]1C(=O)Nc1ccc([C@@H]2CC[C@@H](c3ccc(NC(=O)[C@@H]4CCCN4C(=O)[C@@H](NC(=O)OC)C(C)C)cc3)N2c2ccc(C(C)(C)C)cc2)cc1)C(C)C [OMBITASVIR],,,,,11000 ng·h/mL,,7 h,205 nM,636 nM,clearance [10]: 1.83 mL/min/kg; half-life [11]: 702 min; fold change (FC) [12]: 1680; Vd [13]: 1.67 L/kg; fold change (FC) [14]: 800; fold change (FC) [15]: 66700; fold change (FC) [16]: 8960; fold change (FC) [17]: 77; fold change (FC) [18]: 41400; bioavailability [19]: 41.7%; AUC(0-inf) [20]: 26400 ng·h/mL; Vd [21]: 1.8 L/kg; half-life [22]: 660 min
COC(=O)N[C@H](C(=O)N1CCC[C@H]1c1nc2ccc([C@H]3CC[C@H](c4ccc5nc([C@@H]6CCCN6C(=O)[C@@H](NC(=O)OC)C(C)C)[nH]c5c4)N3c3ccc(C(C)(C)C)cc3)cc2[nH]1)C(C)C,167 mL/min/kg,122 mL/min/kg,1.6 µM,0.14 ×10⁻⁶ cm/s,,5.3,,,,Vd [23]: 1.11 L/kg; fold change (FC) [12]: 7; Vd [24]: 0.65 L/kg; Tmax [25]: 1.67 h; fold change (FC) [26]: 61; fold change (FC) [14]: 14; fold change (FC) [15]: 510; fold change (FC) [16]: 4; fold change (FC) [17]: 2; fold change (FC) [18]: 216; AUC(0-inf) [27]: 1390 ng·h/mL; AUC(0-inf) [28]: 13100 ng·h/mL
COC(=O)N[C@H](C(=O)N1CCC[C@H]1c1nc2cc([C@H]3CC[C@H](c4cc5nc([C@@H]6CCCN6C(=O)[C@@H](NC(=O)OC)C(C)C)[nH]c5cc4F)N3c3cc(F)c(N4CCC(c5ccccc5)CC4)c(F)c3)c(F)cc2[nH]1)C(C)C,,,,,14000 ng·h/mL,,24 h,754 nM,754 nM,
COC(=O)N[C@H](C(=O)N1CCC[C@H]1c1nc2ccc([C@H]3CC[C@H](c4ccc5nc([C@@H]6CCCN6C(=O)[C@@H](NC(=O)OC)C(C)C)[nH]c5c4)N3c3ccc(N4CCCCC4)c(F)c3)cc2[nH]1)C(C)C,162 mL/min/kg,140 mL/min/kg,2.5 µM,0.01 ×10⁻⁶ cm/s,2000 ng·h/mL,4.7,,,,
